Experimental data: ChEMBL document CHEMBL2163262 (J Med Chem, 2012); call rule not given here
Values joined by “and” are separate entries in the source; they are usually repeats but may differ in a detail not shown here. Equal entries are not always repeated. Each block holds one compound with its values, some of them ahead of it.

Legend:
[1] = biological target: T1, Neuropeptide FF receptor 1 (Homo sapiens, UniProt Q9GZQ6); experiment: Agonist activity at human NPFF1 receptor expressed in […] assessed as [3H]inositol phosphate accumulation after 2 hrs by liquid scintillation counting; assay type: functional, cell-based, COS-1
T1 sequence (Q9GZQ6 whole entry): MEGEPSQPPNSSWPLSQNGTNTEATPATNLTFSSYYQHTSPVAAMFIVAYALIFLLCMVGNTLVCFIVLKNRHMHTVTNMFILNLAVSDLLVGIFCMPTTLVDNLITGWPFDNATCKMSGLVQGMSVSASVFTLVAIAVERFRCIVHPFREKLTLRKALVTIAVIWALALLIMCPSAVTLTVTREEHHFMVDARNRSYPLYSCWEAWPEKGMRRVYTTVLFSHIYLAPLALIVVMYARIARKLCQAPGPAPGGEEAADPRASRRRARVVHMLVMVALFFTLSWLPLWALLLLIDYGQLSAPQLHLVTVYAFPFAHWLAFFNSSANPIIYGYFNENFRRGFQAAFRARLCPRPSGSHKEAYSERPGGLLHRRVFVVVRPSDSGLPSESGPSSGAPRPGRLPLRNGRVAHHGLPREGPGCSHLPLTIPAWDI
How it was run: (§1)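 IP accumulation in COS-7 cells transiently cotransfected with human NPFFR (Ala point mutant or wt) plus chimeric G protein. Cells seeded at 60,000/well and grown to subconfluency. Compounds were dissolved in DMSO and diluted in DMEM with 10 mM LiCl (1% v/v DMSO final). Stimulation lasted 2 h.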

[2] = biological target: T1, Neuropeptide FF receptor 1; experiment: Agonist activity at human NPFF1 receptor expressed in COS1 cells assessed as [3H]inositol phosphate accumulation up to 10 uM after 2 hrs by liquid scintillation counting; assay type: functional, cell-based; conditions: cos-1
[3] = tested on: Neuropeptide FF receptor 2 (Homo sapiens), Q9Y5X5 [D400A]; experiment: Agonist activity at human NPFF2 receptor D6.59A mutant assessed as [3H]inositol phosphate accumulation at 31.6 uM after 2 hrs by liquid scintillation counting relative to NPFF
Neuropeptide FF receptor 2 (Homo sapiens), Q9Y5X5 [D400A], sequence (Q9Y5X5 whole entry D400A): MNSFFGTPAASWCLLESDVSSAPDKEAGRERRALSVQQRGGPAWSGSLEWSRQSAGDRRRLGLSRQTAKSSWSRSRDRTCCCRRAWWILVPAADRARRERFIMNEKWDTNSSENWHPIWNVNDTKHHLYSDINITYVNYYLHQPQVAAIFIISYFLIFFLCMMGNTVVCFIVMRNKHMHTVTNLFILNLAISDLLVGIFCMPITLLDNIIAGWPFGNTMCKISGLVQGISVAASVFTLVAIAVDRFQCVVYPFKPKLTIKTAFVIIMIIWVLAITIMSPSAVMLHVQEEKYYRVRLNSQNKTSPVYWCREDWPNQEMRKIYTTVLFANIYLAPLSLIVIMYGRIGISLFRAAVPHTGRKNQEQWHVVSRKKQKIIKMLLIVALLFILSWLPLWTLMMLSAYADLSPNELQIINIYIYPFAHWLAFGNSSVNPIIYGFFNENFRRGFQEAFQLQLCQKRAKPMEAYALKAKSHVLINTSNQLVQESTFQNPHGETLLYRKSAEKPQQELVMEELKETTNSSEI

[4] = tested on: Neuropeptide FF receptor 2 (Homo sapiens), Q9Y5X5 [Y321A]; experiment: Agonist activity at human NPFF2 receptor Y5.38A mutant assessed as [3H]inositol phosphate accumulation at 10 uM after 2 hrs by liquid scintillation counting relative to NPFF; assay type: functional; how it was run: as §1
Neuropeptide FF receptor 2 (Homo sapiens), Q9Y5X5 [Y321A], sequence (Q9Y5X5 whole entry Y321A): as the sequence (Q9Y5X5 whole entry D400A) above, with Y321A, A400D counted along it

[5] = biological target: T2, Neuropeptide FF receptor 2 (Homo sapiens, UniProt Q9Y5X5); experiment: Agonist activity at human NPFF2 receptor expressed in COS1 cells assessed as [3H]inositol phosphate accumulation after 2 hrs by liquid scintillation counting; assay type: functional, cell-based, COS-1
T2 sequence (Q9Y5X5 whole entry): as the sequence (Q9Y5X5 whole entry D400A) above, with A400D counted along it

[6] = tested on: Neuropeptide FF receptor 2 (Homo sapiens), Q9Y5X5 [Y415A]; experiment: Agonist activity at human NPFF2 receptor Y7.33A mutant assessed as [3H]inositol phosphate accumulation at 10 uM after 2 hrs by liquid scintillation counting relative to NPFF; assay type: functional
Neuropeptide FF receptor 2 (Homo sapiens), Q9Y5X5 [Y415A], sequence (Q9Y5X5 whole entry Y415A): as the sequence (Q9Y5X5 whole entry D400A) above, with A400D, Y415A counted along it

[7] = biological target: T2, Neuropeptide FF receptor 2; experiment: Agonist activity at human NPFF2 receptor expressed in COS1 cells assessed as [3H]inositol phosphate accumulation at 10 uM after 2 hrs by liquid scintillation counting relative to NPFF; assay type: functional, cell-based; conditions: COS-1
[8] = biological target: Neuropeptide FF receptor 2 (Homo sapiens, UniProt Q9Y5X5, Y415A); experiment: Agonist activity at human NPFF2 receptor Y7.33A mutant assessed as [3H]inositol phosphate accumulation after 2 hrs by liquid scintillation counting; assay type: functional; how it was run: as §1
Neuropeptide FF receptor 2 (Homo sapiens, UniProt Q9Y5X5, Y415A), sequence (Q9Y5X5 whole entry Y415A): as the sequence (Q9Y5X5 whole entry D400A) above, with A400D, Y415A counted along it

[9] = biological target: Neuropeptide FF receptor 2 (Homo sapiens, UniProt Q9Y5X5, D400A); experiment: Agonist activity at human NPFF2 receptor D6.59A mutant assessed as [3H]inositol phosphate accumulation after 2 hrs by liquid scintillation counting; assay type: functional; how it was run: as §1
Neuropeptide FF receptor 2 (Homo sapiens, UniProt Q9Y5X5, D400A), sequence (Q9Y5X5 whole entry D400A): as the sequence (Q9Y5X5 whole entry D400A) above

[10] = biological target: Neuropeptide FF receptor 2 (Homo sapiens, UniProt Q9Y5X5, Y417A); experiment: Agonist activity at human NPFF2 receptor F/Y7.35A mutant assessed as [3H]inositol phosphate accumulation after 2 hrs by liquid scintillation counting; assay type: functional; how it was run: as §1
Neuropeptide FF receptor 2 (Homo sapiens, UniProt Q9Y5X5, Y417A), sequence (Q9Y5X5 whole entry Y417A): as the sequence (Q9Y5X5 whole entry D400A) above, with A400D, Y417A counted along it

[11] = biological target: T1, Neuropeptide FF receptor 1; experiment: Competitive antagonist activity at human NPFF1 receptor expressed in COS1 cells assessed as inhibition of NPVF-induced [3H]inositol phosphate accumulation after 2 hrs by liquid scintillation counting; assay type: functional, cell-based, COS-1; conditions: read-out: pA2 (converted)
[12] = tested on: Neuropeptide FF receptor 2 (Homo sapiens), Q9Y5X5 [Y417A]; experiment: Agonist activity at human NPFF2 receptor F/Y7.35A mutant assessed as [3H]inositol phosphate accumulation at 10 uM after 2 hrs by liquid scintillation counting relative to NPFF; assay type: functional; how it was run: as §1
Neuropeptide FF receptor 2 (Homo sapiens), Q9Y5X5 [Y417A], sequence (Q9Y5X5 whole entry Y417A): as the sequence (Q9Y5X5 whole entry D400A) above, with A400D, Y417A counted along it

[13] = biological target: Neuropeptide FF receptor 2 (Homo sapiens, UniProt Q9Y5X5, E310A); experiment: Agonist activity at human NPFF2 receptor E5.27A mutant assessed as [3H]inositol phosphate accumulation after 2 hrs by liquid scintillation counting; assay type: functional; how it was run: as §1
Neuropeptide FF receptor 2 (Homo sapiens, UniProt Q9Y5X5, E310A), sequence (Q9Y5X5 whole entry E310A): as the sequence (Q9Y5X5 whole entry D400A) above, with E310A, A400D counted along it

[14] = biological target: Neuropeptide FF receptor 2 (Homo sapiens, UniProt Q9Y5X5, Y321A); experiment: Agonist activity at human NPFF2 receptor Y5.38A mutant assessed as [3H]inositol phosphate accumulation after 2 hrs by liquid scintillation counting; assay type: functional; how it was run: as §1
Neuropeptide FF receptor 2 (Homo sapiens, UniProt Q9Y5X5, Y321A), sequence (Q9Y5X5 whole entry Y321A): as the sequence (Q9Y5X5 whole entry D400A) above, with Y321A, A400D counted along it

[15] = tested on: Neuropeptide FF receptor 2 (Homo sapiens), Q9Y5X5 [E310A]; experiment: Agonist activity at human NPFF2 receptor E5.27A mutant assessed as [3H]inositol phosphate accumulation at 31.6 uM after 2 hrs by liquid scintillation counting relative to NPFF; assay type: functional; how it was run: as §1
Neuropeptide FF receptor 2 (Homo sapiens), Q9Y5X5 [E310A], sequence (Q9Y5X5 whole entry E310A): as the sequence (Q9Y5X5 whole entry D400A) above, with E310A, A400D counted along it

[16] = biological target: Neuropeptide FF receptor 1 (Homo sapiens, UniProt Q9GZQ6, F311A); experiment: Agonist activity at human NPFF1 receptor F/Y7.35A mutant assessed as [3H]inositol phosphate accumulation after 2 hrs by liquid scintillation counting; assay type: functional; how it was run: as §1
Neuropeptide FF receptor 1 (Homo sapiens, UniProt Q9GZQ6, F311A), sequence (Q9GZQ6 whole entry F311A): as the sequence (Q9GZQ6 whole entry) above, with F311A counted along it

[17] = tested on: Neuropeptide FF receptor 1 (Homo sapiens), Q9GZQ6 [E205A]; experiment: Agonist activity at human NPFF1 receptor E5.27A mutant assessed as [3H]inositol phosphate accumulation at 10 uM after 2 hrs by liquid scintillation counting relative to NPVF; assay type: functional; how it was run: as §1
Neuropeptide FF receptor 1 (Homo sapiens), Q9GZQ6 [E205A], sequence (Q9GZQ6 whole entry E205A): as the sequence (Q9GZQ6 whole entry) above, with E205A counted along it

[18] = biological target: T1, Neuropeptide FF receptor 1; experiment: Ratio of EC50 for human NPFF1 receptor F/Y7.35A mutant to EC50 for human wild type NPFF1 receptor
[19] = biological target: T1, Neuropeptide FF receptor 1; experiment: Agonist activity at human NPFF1 receptor expressed in COS1 cells assessed as [3H]inositol phosphate accumulation at 10 uM after 2 hrs by liquid scintillation counting relative to NPVF; assay type: functional, cell-based; conditions: COS-1
[20] = tested on: Neuropeptide FF receptor 1 (Homo sapiens), Q9GZQ6 [F311A]; experiment: Agonist activity at human NPFF1 receptor F/Y7.35A mutant assessed as [3H]inositol phosphate accumulation at 10 uM after 2 hrs by liquid scintillation counting relative to NPVF; assay type: functional
Neuropeptide FF receptor 1 (Homo sapiens), Q9GZQ6 [F311A], sequence (Q9GZQ6 whole entry F311A): as the sequence (Q9GZQ6 whole entry) above, with F311A counted along it

[21] = biological target: T1, Neuropeptide FF receptor 1; experiment: Partial agonist activity at human NPFF1 receptor expressed in COS1 cells assessed as [3H]inositol phosphate accumulation at 10 uM after 2 hrs by liquid scintillation counting relative to NPVF; assay type: functional, cell-based; conditions: COS-1
[22] = tested on: Neuropeptide FF receptor 2 (Homo sapiens), Q9Y5X5 [Y417A]; experiment: Partial agonist activity at human NPFF2 receptor F/Y7.35A mutant assessed as [3H]inositol phosphate accumulation at 10 uM after 2 hrs by liquid scintillation counting relative to NPFF; assay type: functional
[23] = tested on: Neuropeptide FF receptor 1 (Homo sapiens), Q9GZQ6 [Y309A]; experiment: Agonist activity at human NPFF1 receptor Y7.33A mutant assessed as [3H]inositol phosphate accumulation at 10 uM after 2 hrs by liquid scintillation counting relative to NPVF; assay type: functional; how it was run: as §1
Neuropeptide FF receptor 1 (Homo sapiens), Q9GZQ6 [Y309A], sequence (Q9GZQ6 whole entry Y309A): as the sequence (Q9GZQ6 whole entry) above, with Y309A counted along it

[24] = tested on: Neuropeptide FF receptor 1 (Homo sapiens), Q9GZQ6 [F311A]; experiment: Agonist activity at human NPFF1 receptor F/Y7.35A mutant assessed as [3H]inositol phosphate accumulation at 31.6 uM after 2 hrs by liquid scintillation counting relative to NPVF; assay type: functional; how it was run: as §1
[25] = tested on: Neuropeptide FF receptor 2 (Homo sapiens), Q9Y5X5 [Y415A]; experiment: Agonist activity at human NPFF2 receptor Y7.33A mutant assessed as [3H]inositol phosphate accumulation at 31.6 uM after 2 hrs by liquid scintillation counting relative to NPFF; assay type: functional; how it was run: as §1
[26] = tested on: Neuropeptide FF receptor 2 (Homo sapiens), Q9Y5X5 [D400A]; experiment: Agonist activity at human NPFF2 receptor D6.59A mutant assessed as [3H]inositol phosphate accumulation at 31.6 uM after 2 hrs by liquid scintillation counting relative to NPFF; assay type: functional; how it was run: as §1
[27] = biological target: Neuropeptide FF receptor 1 (Homo sapiens, UniProt Q9GZQ6, D294A); experiment: Agonist activity at human NPFF1 receptor D6.59A mutant assessed as [3H]inositol phosphate accumulation after 2 hrs by liquid scintillation counting; assay type: functional; how it was run: as §1
Neuropeptide FF receptor 1 (Homo sapiens, UniProt Q9GZQ6, D294A), sequence (Q9GZQ6 whole entry D294A): as the sequence (Q9GZQ6 whole entry) above, with D294A counted along it

[28] = biological target: Neuropeptide FF receptor 1 (Homo sapiens, UniProt Q9GZQ6, E205A); experiment: Agonist activity at human NPFF1 receptor E5.27A mutant assessed as [3H]inositol phosphate accumulation after 2 hrs by liquid scintillation counting; assay type: functional; how it was run: as §1
Neuropeptide FF receptor 1 (Homo sapiens, UniProt Q9GZQ6, E205A), sequence (Q9GZQ6 whole entry E205A): as the sequence (Q9GZQ6 whole entry) above, with E205A counted along it

[29] = biological target: Neuropeptide FF receptor 1 (Homo sapiens, UniProt Q9GZQ6, Y309A); experiment: Agonist activity at human NPFF1 receptor Y7.33A mutant assessed as [3H]inositol phosphate accumulation after 2 hrs by liquid scintillation counting; assay type: functional; how it was run: as §1
Neuropeptide FF receptor 1 (Homo sapiens, UniProt Q9GZQ6, Y309A), sequence (Q9GZQ6 whole entry Y309A): as the sequence (Q9GZQ6 whole entry) above, with Y309A counted along it

[30] = tested on: Neuropeptide FF receptor 1 (Homo sapiens), Q9GZQ6 [Y216A]; experiment: Agonist activity at human NPFF1 receptor Y5.38A mutant assessed as [3H]inositol phosphate accumulation at 31.6 uM after 2 hrs by liquid scintillation counting relative to NPVF; assay type: functional; how it was run: as §1
Neuropeptide FF receptor 1 (Homo sapiens), Q9GZQ6 [Y216A], sequence (Q9GZQ6 whole entry Y216A): as the sequence (Q9GZQ6 whole entry) above, with Y216A counted along it

[31] = tested on: Neuropeptide FF receptor 1 (Homo sapiens), Q9GZQ6 [D294A]; experiment: Agonist activity at human NPFF1 receptor D6.59A mutant assessed as [3H]inositol phosphate accumulation at 31.6 uM after 2 hrs by liquid scintillation counting relative to NPVF; assay type: functional; how it was run: as §1
Neuropeptide FF receptor 1 (Homo sapiens), Q9GZQ6 [D294A], sequence (Q9GZQ6 whole entry D294A): as the sequence (Q9GZQ6 whole entry) above, with D294A counted along it

[32] = tested on: Neuropeptide FF receptor 2 (Homo sapiens), Q9Y5X5 [Y321A]; experiment: Agonist activity at human NPFF2 receptor Y5.38A mutant assessed as [3H]inositol phosphate accumulation at 31.6 uM after 2 hrs by liquid scintillation counting relative to NPFF; assay type: functional; how it was run: as §1
[33] = biological target: Neuropeptide FF receptor 1 (Homo sapiens, UniProt Q9GZQ6, Y216A); experiment: Agonist activity at human NPFF1 receptor Y5.38A mutant assessed as [3H]inositol phosphate accumulation after 2 hrs by liquid scintillation counting; assay type: functional; how it was run: as §1
Neuropeptide FF receptor 1 (Homo sapiens, UniProt Q9GZQ6, Y216A), sequence (Q9GZQ6 whole entry Y216A): as the sequence (Q9GZQ6 whole entry) above, with Y216A counted along it

[34] = tested on: Neuropeptide FF receptor 1 (Homo sapiens), Q9GZQ6 [E205A]; experiment: Agonist activity at human NPFF1 receptor E5.27A mutant assessed as [3H]inositol phosphate accumulation at 31.6 uM after 2 hrs by liquid scintillation counting relative to NPVF; assay type: functional; how it was run: as §1

Compound: N=C(N)N/N=C/c1ccc(Cl)c(C(F)(F)F)c1
EC50 [1]: 2370 nM

Compound: N=C(N)N/N=C/C12CC3CC(CC(C3)C1)C2
EC50 [2]: Not Active
Emax [3]: 140%
Emax [4]: 83% and 69%
EC50 [5]: 298 nM
Emax [6]: 83%
Emax [7]: 132%
EC50 [8]: 8330 nM
EC50 [9]: 8860 nM
EC50 [10]: 301 nM
Kb [11]: 41.7 nM
Emax [12]: 107%
EC50 [13]: > 10000 nM
EC50 [14]: 2450 nM
Emax [15]: 59%

Compound: NC(=O)[C@H](Cc1ccccc1)NC(=O)[C@H](CCCN=C(N)N)NC(=O)C12CC3CC(CC(C3)C1)C2
EC50 [16]: 462 nM
EC50 [5]: 379 nM
EC50 [10]: 472 nM
EC50 [1]: 71 nM

Compound: N=C(N)NCCC[C@H](NC(=O)C12CC3CC(CC(C3)C1)C2)C(=O)N[C@@H](Cc1ccccc1)C(N)=O
Ratio EC50 [18]: 271
Emax [19]: 93%
Emax [7]: 75%
Emax [12]: 75%
Emax [20]: 89%

Compound: NC(N)=NCCC[C@@H](NC(=O)C(c1ccccc1)c1ccccc1)C(=O)NCc1ccc(O)cc1
EC50 [2]: Not Active
Emax [7]: 57%
Emax [22]: 51%

More lines, now with the values ahead:

Emax [17]: 66%
Compound: CC(C)C[C@H](NC(=O)[C@H](CC(N)=O)NC(=O)[C@@H]1CCCN1C(=O)[C@@H](N)C(C)C)C(=O)N1CCC[C@H]1C(=O)N[C@@H](CCC(N)=O)C(=O)N[C@@H](CCCNC(=N)N)C(=O)N[C@@H](Cc1ccccc1)C(N)=O

Emax [21]: 22%
EC50 [5]: 2190 nM
EC50 [1]: 527 nM
Compound: N=C(N)N/N=C/c1ccc(Br)c(Br)c1

Emax [23]: 111%
EC50 [16]: > 10000 nM
EC50 [5]: 1660 nM
Emax [19]: 110%
Emax [24]: 88%
Emax [25]: 78%
Emax [26]: 77%
Emax [7]: 118%
EC50 [8]: > 10000 nM
EC50 [27]: > 10000 nM
EC50 [9]: > 10000 nM
EC50 [10]: 1260 nM
EC50 [28]: > 10000 nM
EC50 [29]: 4610 nM
Emax [12]: 100%
EC50 [1]: 5620 nM
EC50 [13]: > 10000 nM
Emax [30]: 37%
EC50 [14]: > 10000 nM
Emax [31]: 85%
Emax [32]: 65%
EC50 [33]: > 10000 nM
Emax [15]: 24%
Emax [34]: 21%
Compound: N=C(N)N/N=C/c1ccc(-c2ccc(Br)cc2C(F)(F)F)o1

EC50 [5]: 233 nM
EC50 [10]: 113 nM
Kb [11]: 20.9 nM
Compound: N=C(N)NCCC[C@@H](NC(=O)C(c1ccccc1)c1ccccc1)C(=O)NCc1ccc(O)cc1
